Assay results from PubChem BioAssay.
Inconclusive results are not listed.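 How the source made its calls, unless noted: active means viability increase at or above a cutoff of the median across tested compounds plus 3 SD (cut at about 8.5% in these data, passing the limit was not always enough); inconclusive means some gains above the cutoff, reason not given; inactive means the rest.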

Columns and labels:
[1] = S. cerevisiae growth inhibition in permissive medium (OD615), pilot counter-assay for S. cerevisiae lifespan shortening project, permissive growth control (AID 705;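 active means growth inhibition above 25% in both replicates, a cutoff set 3 SD above the mean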); details: OD615, 24 h, at 10 µM, active compounds read high
Summary of the method: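 System – S. cerevisiae with engineered DeaD lifespan system · Buffer or medium – SC raffinose/galactose permissive medium · Schedule – cells pre-grown 4 h, then 24 h compound exposure, 30 °C humidified · Technique – culture turbidity as optical density at 615 nm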

[2] = S. cerevisiae growth inhibition in restrictive medium, OD615, pilot screen, restrictive growth control, yeast lifespan reduction project (AID 706;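 active means growth inhibition above a set limit, 3 SD over mean compound inhibition, in both replicates, cut at about 43% in these data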;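 further: modified DeaD lifespan yeast strain shifted to restrictive glucose medium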); details: OD615, 48 h, at 10 µM, active compounds read high
Summary of the method: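 Material: engineered S. cerevisiae DeaD strain / Medium: glucose-based CSMM-D restrictive medium / Compound: single dose of 10 µM compound final, 0.25% DMSO / Timing: 4 h pre-incubation, 48 h exposure at 30 °C / Technique: OD615 absorbance reading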

[3] = doxorubicin toxicity protection in MRP-1 cells – H69AR cells, CellTiter-Glo, duplicate, MRP-1 activator project, pilot screen (AID 807); details: H69AR viability with doxorubicin, CellTiter-Glo luminescence; at 10 µM; active compounds read high;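 further: compound pretreatment 18-22 h then 72 h combined with doxorubicin; 0% = doxorubicin alone and 100% = vehicle without doxorubicin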
[4] = viability of HCT116 without oncogenic beta-catenin – human colon tumor cells, pilot screen (AID 823;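 active means cell viability at or below a set limit in both duplicate runs, the limit being the all-compound median minus 4 SD, cut at about 23% in these data, passing the limit was not always enough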;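 further: 0% = wells killed by 20 µM Hyamine and 100% = untreated DMSO cell wells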); details: HCT116 beta-catenin knockout viability, CellTiter-Glo, 60 h; at 10 µM; active compounds read low
[5] = viability of PTEN-null HCT116 cells – cell-based, HCT116 clonal line, CellTiter-Glo, pilot screen (AID 824;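 active means viability at or below 27.92% in each of two runs, the all-compound median minus 4 SD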;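 further: 0% = 20 µM Hyamine control and 100% = vehicle cell control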); details: HCT116 PTEN-deleted viability, 60 h, at 10 µM, active compounds read low
[6] = RAM pathway blockade in budding yeast – dse1pr::URA3 reporter, 5-FOA selection, pilot screen (AID 869;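 active means inhibition over a set limit, the all-compound mean plus 3 SD, in both replicate runs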;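 further: 0% = DMSO wells with no growth and 100% = 10 µM 1-NA-PP1 with full growth; RAM network block rescues cells from 5-FOA so hits raise OD615 growth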); details: S. cerevisiae dse1pr::URA3 5-FOA growth, OD615, 2 d; at 10 µM; active compounds read high; strain carries analog-sensitive mutant Cbk1 kinase
[7] = RAM signaling pathway blockade in yeast – S. cerevisiae, Pdr1DBD-CYC8 efflux-inhibited sensitized strain, primary screen (AID 1298;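 active means RAM network inhibition above 8.4% in each of two replicates, 3 SD over the compound average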;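 further: 0% = DMSO untreated cells without growth and 100% = 10 µM 1-NA-PP1 full growth; higher means more yeast growth rescued from 5-FOA killing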); details: S. cerevisiae cbk1-as DSE1-URA3 strain, 5-FOA growth OD615, 2 d; at 50 µM; active compounds read high

O=C1CN(C(=O)CN2CCOCC2)C(c2ccccc2)c2cc(Br)ccc2N1 (stereo not given)
inactive: growth inhibition [1] -9.19% | growth inhibition [2] -11.4% | viability increase [3] -3.48% | viability [4] 96.4% | viability [5] 92.8% | inhibition [6] 0.785% | RAM network inhibition [7] 1.01%

Cc1nc(C)c(C(=O)Nc2ccccc2)s1
inactive: growth inhibition [1] -0.755% | growth inhibition [2] -6.96% | viability increase [3] -0.17% | viability [4] 98.4% | viability [5] 88.3% | inhibition [6] 0.68% | RAM network inhibition [7] 3.02%

COc1ccc(-c2nc(CS(=O)CC(=O)NCc3cccnc3)c(C)o2)cc1 (stereo not given)
inactive: growth inhibition [1] 2.57% | growth inhibition [2] -2.7% | viability increase [3] -4.05% | viability [4] 89.3% | viability [5] 92.5% | inhibition [6] 1.14% | RAM network inhibition [7] 1.62%

COC(=O)c1ccc2c(c1)NC(=O)C1CCCN21 (stereo not given)
inactive: growth inhibition [1] 7.72% | growth inhibition [2] 12.4% | viability increase [3] -0.72% | viability [4] 91.2% | viability [5] 89.8% | inhibition [6] 0.305% | RAM network inhibition [7] -1.29%

CCCC(=O)C1=C(O)C(C(=O)OC)C(C)(C)CC1=NC (stereo not given)
inactive: growth inhibition [1] -14.5% | growth inhibition [2] -12.3% | viability increase [3] 0.12% | viability [4] 95.3% | viability [5] 94.9% | inhibition [6] 0.54% | RAM network inhibition [7] 0.46%

Cc1ccc(S(=O)(=O)N2C(=S)SCC2(C)C)cc1
inactive: growth inhibition [1] -0.04% | growth inhibition [2] 14.3% | viability increase [3] -1.47% | viability [4] 91.9% | viability [5] 83.5% | inhibition [6] -1.13% | RAM network inhibition [7] 0.51%

Cc1ccc(-c2cc(C(F)(F)F)n3ncc(C(=O)NCc4ccco4)c3n2)cc1
inactive: growth inhibition [1] -5.88% | growth inhibition [2] -12.6% | viability increase [3] -5.85% | viability [4] 74% | viability [5] 75.4% | inhibition [6] 2.67% | RAM network inhibition [7] 3.41%

O=C(NCC1CCCO1)c1ccc2c(c1)OCO2 (stereo not given)
inactive: growth inhibition [1] -3.01% | growth inhibition [2] 6% | viability increase [3] 0.18% | viability [4] 98.4% | viability [5] 94.3% | inhibition [6] 0.385% | RAM network inhibition [7] 3.13%

O=C1CC(c2nc3ccccc3[nH]2)CN1c1cccc(C(F)(F)F)c1 (stereo not given)
inactive: growth inhibition [1] -1.92% | growth inhibition [2] 4.75% | viability increase [3] 6.49% | viability [4] 86% | viability [5] 76.5% | inhibition [6] 1.1% | RAM network inhibition [7] -2.12%

Cc1sc2nc(NCCO)[nH]c(=O)c2c1C
inactive: growth inhibition [1] -15.5% | growth inhibition [2] -23.2% | viability increase [3] -2.72% | viability [4] 107% | viability [5] 97.2% | inhibition [6] 0.885% | RAM network inhibition [7] -1.79%

CC1CCc2nn(CC(=O)NC3CCCC(C)C3C)cc2C1 (stereo not given)
inactive: growth inhibition [1] -6.6% | growth inhibition [2] -6.19% | viability increase [3] 1.67% | viability [4] 97.5% | viability [5] 85.3% | inhibition [6] -0.3% | RAM network inhibition [7] 1.94%

O=C1CCc2cc(S(=O)(=O)NC(Cc3ccccc3)C(=O)NC3CCCC3)ccc2N1 (stereo not given)
inactive: growth inhibition [1] -11.3% | growth inhibition [2] -9.16% | viability increase [3] -0.35% | viability [4] 96.8% | viability [5] 98.8% | inhibition [6] 1.86% | RAM network inhibition [7] 0.41%

CCC(C)NC(=O)c1ccc(NC(=O)C2CCCO2)cc1 (stereo not given)
inactive: growth inhibition [1] -6.02% | growth inhibition [2] -6.03% | viability increase [3] 3.38% | viability [4] 100% | viability [5] 100% | inhibition [6] 4.56% | RAM network inhibition [7] 1.78%

CCCNC(=O)N1CCN(c2nc(C(C)C)c3c(c2C#N)CC(C)(C)OC3)CC1
inactive: growth inhibition [1] -12.9% | growth inhibition [2] -6.2% | viability increase [3] 2.34% | viability [4] 68.8% | viability [5] 61.5% | inhibition [6] 2.17% | RAM network inhibition [7] 8.42%

Cc1cccc(OCc2nc(C#N)c(N3CC(C)CC(C)C3)o2)c1 (stereo not given)
inactive: growth inhibition [1] 0.505% | growth inhibition [2] -2.89% | viability increase [3] 3.8% | viability [4] 63.5% | viability [5] 65.3% | inhibition [6] 1.85% | RAM network inhibition [7] 5.88%

COC(=O)C1(C)NC(=O)c2ccccc2N1 (stereo not given)
inactive: growth inhibition [1] -6.57% | growth inhibition [2] -7.71% | viability increase [3] -0.86% | viability [4] 102% | viability [5] 99.2% | inhibition [6] 0.47% | RAM network inhibition [7] 5.23%

N#Cc1c2n(c3c(=O)n(CC(=O)c4ccc(Br)cc4)cnc13)CCCC2
inactive: growth inhibition [1] -18.3% | growth inhibition [2] -5.47% | viability increase [3] -0.17% | viability [4] 86.1% | viability [5] 86% | inhibition [6] 0.885% | RAM network inhibition [7] 2.03%

Cc1ccc(CCN2CC(C(=O)NCCCN3CCN(C)CC3)CC2=O)cc1 (stereo not given)
inactive: growth inhibition [1] 1.07% | growth inhibition [2] -3.19% | viability increase [3] -2.38% | viability [4] 75.9% | viability [5] 92.8% | inhibition [6] -0.675% | RAM network inhibition [7] 1.23%

CC1Cc2ccccc2N1C(=O)C1CCCN(S(=O)(=O)c2cccc3cccnc23)C1 (stereo not given)
inactive: growth inhibition [1] -6.46% | growth inhibition [2] -11% | viability increase [3] -5.48% | viability [4] 67.9% | viability [5] 62.2% | inhibition [6] 2.08% | RAM network inhibition [7] 7.93%

Cn1c(=O)cc(N2CCCCC2)[nH]c1=O
inactive: growth inhibition [1] -15.3% | growth inhibition [2] -7.48% | viability increase [3] -0.1% | viability [4] 111% | viability [5] 97% | inhibition [6] 1.59% | RAM network inhibition [7] -0.8%

O=C(NCCN1CCN(c2cccc(Cl)c2)CC1)C1CCCN(S(=O)(=O)c2cnc[nH]2)C1 (stereo not given)
inactive: growth inhibition [1] 3.09% | growth inhibition [2] 3.15% | viability increase [3] -1.5% | viability [4] 91.1% | viability [5] 89.7% | inhibition [6] 0.895% | RAM network inhibition [7] 5.7%

COCCNC(=O)CS(=O)Cc1nc(-c2ccc(Cl)cc2)oc1C (stereo not given)
inactive: growth inhibition [1] -6.59% | growth inhibition [2] -1.85% | viability increase [3] -0.72% | viability [4] 94.7% | viability [5] 95.1% | inhibition [6] 3.21% | RAM network inhibition [7] 0.65%

Cc1ccc(C(=O)NCCn2cc(SCC(=O)Nc3cc(C)on3)c3ccccc32)cc1
inactive: growth inhibition [1] -3.4% | growth inhibition [2] 9.18% | viability increase [3] 1.75% | viability [4] 87.4% | viability [5] 96.9% | inhibition [6] 0.015% | RAM network inhibition [7] 0.42%

CCOC(=O)C1=C(C)Nc2nc(C)nn2C1c1ccc(C)cc1 (stereo not given)
inactive: growth inhibition [1] -0.5% | growth inhibition [2] 7.16% | viability increase [3] -1.84% | viability [4] 100% | viability [5] 97.8% | inhibition [6] 1.9% | RAM network inhibition [7] -0.2%

CCOC(=O)C1=C(C)NC(=O)NC1c1ccc(C)o1 (stereo not given)
inactive: growth inhibition [1] 8.61% | growth inhibition [2] 7.96% | viability increase [3] -1.92% | viability [4] 105% | viability [5] 100% | inhibition [6] 0.345% | RAM network inhibition [7] 2.74%
